Test results taken from ChEMBL document CHEMBL1275259, “In vitro antituberculosis activities of ACH-702, a novel isothiazoloquinolone, against quinolone-susceptible and quinolone-resistant isolates” (Antimicrob Agents Chemother, 2010).
Values after ≈ are worked out from the molar mass of the structure shown.

How the values were obtained:
DNA gyrase subunit A = DNA gyrase subunit A (Mycobacterium tuberculosis, UniProt P9WG47); experiment: Inhibition of DNA supercoiling activity of wild type Mycobacterium tuberculosis DNA gyrase A
Method in brief: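 Gyrase reconstituted from wild-type GyrA plus wild-type GyrB at a 2:3 molar ratio. Supercoiling assay follows ATP-dependent conversion of relaxed pBR322 DNA to the supercoiled form. Supercoiled product quantified by ethidium bromide fluorescence after agarose gel electrophoresis.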

[1] = tested on: Mycobacterium tuberculosis; experiment: Antimicrobial activity against pansusceptible Mycobacterium tuberculosis isolate 3; assay type: functional
Method in brief: (§1)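 Broth microdilution MIC in modified 7H10 broth (pH 6.6). Drugs dissolved in DMSO at 1 mg/ml, then serially diluted. Isolates grown 5 to 10 days at 37°C on a rotary shaker, diluted to 100 Klett units and frozen. Final inoculum about 6 × 10^4 CFU/ml (range 1.2 × 10^4 to 2.6 × 10^5). Duplicate wells, sealed, read after about 21 days at 37°C in ambient air.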

[2] = tested on: Mycobacterium tuberculosis; experiment: Antimicrobial activity against pansusceptible Mycobacterium tuberculosis isolate 2; assay type: functional; method in brief: as §1
[3] = tested on: Mycobacterium tuberculosis; experiment: Antimicrobial activity against pansusceptible Mycobacterium tuberculosis isolate 7; assay type: functional; method in brief: as §1
[4] = tested on: Mycobacterium tuberculosis; experiment: Antimicrobial activity against Mycobacterium tuberculosis isolate 13 isolated from Beijing; assay type: functional; method in brief: as §1
[5] = tested on: Mycobacterium tuberculosis; experiment: Antimicrobial activity against pansusceptible Mycobacterium tuberculosis isolate 4; assay type: functional; method in brief: as §1
[6] = tested on: Mycobacterium tuberculosis; experiment: Antimicrobial activity against pansusceptible Mycobacterium tuberculosis isolate 5; assay type: functional; method in brief: as §1
[7] = tested on: Mycobacterium tuberculosis; experiment: Antimicrobial activity against pansusceptible Mycobacterium tuberculosis isolate 14; assay type: functional; method in brief: as §1
[8] = tested on: Mycobacterium tuberculosis; experiment: Antimicrobial activity against pansusceptible Mycobacterium tuberculosis isolate 6; assay type: functional; method in brief: as §1
[9] = tested on: Mycobacterium tuberculosis; experiment: Antimicrobial activity against pansusceptible Mycobacterium tuberculosis isolate 1; assay type: functional; method in brief: as §1

Sequence of DNA gyrase subunit A (P9WG47 whole entry): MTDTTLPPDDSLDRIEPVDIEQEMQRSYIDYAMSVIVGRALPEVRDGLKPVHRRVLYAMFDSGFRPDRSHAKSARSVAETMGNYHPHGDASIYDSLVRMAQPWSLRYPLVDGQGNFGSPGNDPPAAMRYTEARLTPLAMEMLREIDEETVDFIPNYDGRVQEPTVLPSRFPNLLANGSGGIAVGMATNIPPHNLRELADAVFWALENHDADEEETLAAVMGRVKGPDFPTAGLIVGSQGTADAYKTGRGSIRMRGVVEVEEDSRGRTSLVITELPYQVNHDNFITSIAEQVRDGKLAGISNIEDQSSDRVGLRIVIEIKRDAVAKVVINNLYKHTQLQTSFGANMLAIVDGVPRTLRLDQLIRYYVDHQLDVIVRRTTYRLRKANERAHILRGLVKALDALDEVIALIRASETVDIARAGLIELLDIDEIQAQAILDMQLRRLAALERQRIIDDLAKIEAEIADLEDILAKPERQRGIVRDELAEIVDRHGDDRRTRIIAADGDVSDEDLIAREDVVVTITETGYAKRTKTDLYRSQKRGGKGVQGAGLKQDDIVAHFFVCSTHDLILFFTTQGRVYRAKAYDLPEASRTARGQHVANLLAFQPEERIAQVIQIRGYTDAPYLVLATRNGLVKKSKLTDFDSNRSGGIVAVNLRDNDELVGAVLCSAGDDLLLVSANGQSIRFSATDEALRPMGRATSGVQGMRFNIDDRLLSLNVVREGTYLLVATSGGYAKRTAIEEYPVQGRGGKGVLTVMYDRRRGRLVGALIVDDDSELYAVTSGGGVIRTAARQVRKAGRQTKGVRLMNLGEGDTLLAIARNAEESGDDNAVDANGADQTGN

Row | SMILES | IC50 (DNA gyrase subunit A) [µM] | MIC [1] [µg/mL] | MIC [2] [µg/mL] | MIC [3] [µg/mL] | MIC [4] [µg/mL] | MIC [5] [µg/mL] | MIC [6] [µg/mL] | MIC [7] [µg/mL] | MIC [8] [µg/mL] | MIC [9] [µg/mL]
1 | COc1c(N2CCNC(C)C2)c(F)cc2c(=O)c(C(=O)O)cn(C3CC3)c12 (centres undefined) [GATIFLOXACIN] | 9.4 |  |  |  |  |  |  |  |  | 
2 | COc1c(N2C[C@@H]3CCCN[C@@H]3C2)c(F)cc2c(=O)c(C(=O)O)cn(C3CC3)c12 [MOXIFLOXACIN] |  | 0.03 (≈ 0.0747 µM) | 0.03 (≈ 0.0747 µM) | 0.06 (≈ 0.149 µM) | 0.03 (≈ 0.0747 µM) | 0.06 (≈ 0.149 µM) | 0.06 (≈ 0.149 µM) | 0.03 (≈ 0.0747 µM) | 0.03 (≈ 0.0747 µM) | 0.03 (≈ 0.0747 µM)
3 | CO[C@H]1/C=C/O[C@@]2(C)Oc3c(C)c(O)c4c(O)c(c(/C=N/N5CCN(C)CC5)c(O)c4c3C2=O)NC(=O)/C(C)=C\C=C\[C@H](C)[C@H](O)[C@@H](C)[C@@H](O)[C@@H](C)[C@H](OC(C)=O)[C@@H]1C [RIFAMPIN] |  | 0.004 (≈ 0.00486 µM) | ≤ 0.001 | 0.004 (≈ 0.00486 µM) | 0.002 (≈ 0.00243 µM) | 0.008 (≈ 0.00972 µM) | 0.015 (≈ 0.0182 µM) | 0.002 (≈ 0.00243 µM) | 0.008 (≈ 0.00972 µM) | 0.004 (≈ 0.00486 µM)
4 | NNC(=O)c1ccncc1 [ISONIAZID] |  | 0.06 (≈ 0.438 µM) | 0.06 (≈ 0.438 µM) | 0.06 (≈ 0.438 µM) | 0.125 (≈ 0.911 µM) | 0.06 (≈ 0.438 µM) | 0.125 (≈ 0.911 µM) | 0.06 (≈ 0.438 µM) | 0.06 (≈ 0.438 µM) | 0.03 (≈ 0.219 µM)
5 | C[C@H]1COc2c(N3CCN(C)CC3)c(F)cc3c(=O)c(C(=O)O)cn1c23 [LEVOFLOXACIN] | 52 |  |  |  |  |  |  |  |  | 
6 | COc1c(N2CC[C@@H](C(C)(C)N)C2)c(F)cc2c(=O)c3c(=O)[nH]sc3n(C3CC3)c12 | 2.9 | 0.06 (≈ 0.139 µM) | 0.03 (≈ 0.0694 µM) | 0.06 (≈ 0.139 µM) | 0.06 (≈ 0.139 µM) | 0.06 (≈ 0.139 µM) | 0.06 (≈ 0.139 µM) | 0.06 (≈ 0.139 µM) | 0.03 (≈ 0.0694 µM) | 0.06 (≈ 0.139 µM)
